Measured values collected from several papers.
Protocols differ between the studies behind these lines.
Target: Serine/threonine-protein kinase Sgk1 (SGK1, Homo sapiens, UniProt O00141)
Sequence (O00141 1-431, as in one of the studies): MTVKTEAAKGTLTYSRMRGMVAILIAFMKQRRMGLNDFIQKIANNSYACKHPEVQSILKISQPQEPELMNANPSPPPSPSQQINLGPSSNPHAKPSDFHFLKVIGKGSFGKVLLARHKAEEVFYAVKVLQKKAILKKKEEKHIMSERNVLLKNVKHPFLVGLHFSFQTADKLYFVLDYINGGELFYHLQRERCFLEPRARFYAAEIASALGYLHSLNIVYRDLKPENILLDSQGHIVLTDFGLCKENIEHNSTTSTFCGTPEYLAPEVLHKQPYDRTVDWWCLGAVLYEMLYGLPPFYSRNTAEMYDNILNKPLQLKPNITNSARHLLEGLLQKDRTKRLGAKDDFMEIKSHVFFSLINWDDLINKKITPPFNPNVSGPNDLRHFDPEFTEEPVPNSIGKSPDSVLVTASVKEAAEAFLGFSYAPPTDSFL

O=C(NCc1ncc(C(F)(F)F)cc1Cl)c1ccc2c(c1)C1(CCS(=O)(=O)CC1)[C@@H](C1CC1)N2S(=O)(=O)c1ccc(F)cc1  remaining binding (cell-free assay, competition with immobilised ligand; 1 µM): 77%
COc1cnc(Nc2cccc(S(N)(=O)=O)c2)nc1N1CCN(c2ccccc2)CC1  remaining binding (binding, competition with immobilised ligand; 1 µM): 76%
O=C(NCCCN1CCOCC1)c1ccc(Nc2nccc(-c3cc4ccccc4s3)n2)cc1  remaining binding (binding, competition with immobilised ligand; 1 µM): 8%
c1cncc(-c2cccc(Nc3nccc(NC4CCCCC4)n3)c2)c1  remaining binding (binding, competition with immobilised ligand; 10 µM): 92%
CC1=C(C#N)[C@@H](c2ccc3[nH]nc(C)c3c2)C(C#N)=C(c2ccc(Cl)cc2)N1  remaining binding (cell-free assay, competition with immobilised ligand; 1 µM): 100%
C[C@@H]1CCN(c2nccc(-c3cnn4ncccc34)n2)C1  remaining binding (binding; 1 µM): 58%
CCN1CCN(Cc2ccc(C(=O)Nc3ccc(C)c(Oc4ccc5c(c4)CC(=O)N5)c3)cc2C(F)(F)F)CC1  remaining binding (binding, competition with immobilised ligand; 1 µM): 79%
O=C(c1ccc(Nc2ncc(Cl)c(-c3ccc(Cl)s3)n2)cc1)N1CCC(N2CCCC2)CC1  remaining binding (binding, competition with immobilised ligand; 1 µM): 0.1%
O=C(N[C@H]1CCCCC/C=C\C2C[C@@]2(C(=O)O)NC(=O)[C@@H]2C[C@@H](Oc3ccncc3)CN2C1=O)OC1CCCC1 (stereo partly shown)  remaining binding (binding, competition with immobilised ligand; 1 µM): 100%
C=CC(=O)N1CCC(C(=O)NCC(=O)N2CCN(c3nc(-c4cnc(N)nc4C(F)F)nc(N4CCOCC4)n3)CC2)CC1  remaining binding (binding, competition with immobilised ligand; 1 µM): 85%
CN(C)c1ncc(F)c(-c2cnn3ncccc23)n1  remaining binding (binding; 1 µM): 79%
Cc1cc(NC(=O)c2cccc(S(F)(F)(F)(F)F)c2)cc(-n2ccn3nc(-c4cccnc4)cc23)c1  remaining binding (cell-free assay, competition with immobilised ligand; 1 µM): 81.3%
Cc1cnn2ncc(-c3ccnc(N(C)C)n3)c2c1  remaining binding (binding; 1 µM): 73%
CN(C)CC#Cc1ccc(OCCCc2sc(N3CCc4cccc(C(=O)Nc5nc6ccccc6s5)c4C3)nc2C(=O)O)c(F)c1  remaining binding (cell-free assay, competition with immobilised ligand; 1 µM): 100%
COc1ccnn2ncc(-c3ccnc(N(C)C)n3)c12  remaining binding (binding; 1 µM): 80%
O=C(NCC1CCOCC1)c1n[nH]cc1NC(=O)c1c(F)cccc1F  remaining binding (binding, competition with immobilised ligand; 1 µM): 89%
CN(C)c1nccc(-c2cnn3ncccc23)n1  remaining binding (binding; 1 µM): 69%
COc1cnc(Nc2cccc(S(N)(=O)=O)c2)nc1N1CCN(c2ccccc2)C(=O)C1  remaining binding (binding, competition with immobilised ligand; 1 µM): 94%
CN(c1nccc(-c2cnn3ncccc23)n1)C1CC1  remaining binding (binding; 1 µM): 100%
CC(=O)N1CCC(c2ccc(C(=O)NC3=NCCN3)cc2C(F)(F)F)CC1  remaining binding (cell-free assay, competition with immobilised ligand; 1 µM): 100%
O=C(c1ccc(Nc2ncc(Cl)c(-c3cc4ccccc4s3)n2)cc1)N1CCC(N2CCCC2)CC1  remaining binding (binding, competition with immobilised ligand; 1 µM): 0.1%
N[C@@H]1CCN(c2nccc(-c3cnn4ncccc34)n2)C1  remaining binding (binding; 1 µM): 100%
